Values after ≈ are worked out from the molar mass of the structure shown.
Experiments:
Felid alphaherpesvirus 1 = assay: Antiviral activity against Feline herpesvirus infected in cat CRFK cells assessed as protection from virus-induced cytopathogenicity by MTT assay; format: functional, organism-based; settings: Felid alphaherpesvirus 1, CRFK
Feline coronavirus = assay: Antiviral activity against Feline coronavirus infected in cat CRFK cells assessed as protection from virus-induced cytopathogenicity by MTT assay; format: functional, organism-based; settings: Alphacoronavirus 1, CRFK
[1] = Cytotoxicity against Feline herpesvirus infected cat CRFK cells by trypan blue exclusion method; format: cell-based, Felis catus; settings: CRFK cells infected with feline herpesvirus
Outline: (§1)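 Uninfected confluent cultures were run in parallel with the infected cultures. Medium was replaced by 1 ml maintenance medium with serial compound concentrations; cell controls received no compound. Cultures were incubated at 37 °C. After 2 and 7 days, compound was withdrawn and viability was determined by trypan blue exclusion.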

[2] = Cytotoxicity against Herpes simplex virus 1 KOS infected HEL cells by trypan blue exclusion method; format: cell-based; settings: human, HEL cells infected with herpes simplex virus 1 KOS; outline: as §1
[3] = Cytotoxicity against Feline coronavirus infected cat CRFK cells by trypan blue exclusion method; format: cell-based, Felis catus; settings: CRFK cells infected with feline coronavirus; outline: as §1
[4] = Cytotoxicity against Vaccinia virus infected HEL cells by trypan blue exclusion method; format: cell-based; settings: human, HEL cells infected with vaccinia virus; outline: as §1
[5] = Cytotoxicity against Herpes simplex virus 2 G infected HEL cells by trypan blue exclusion method; format: cell-based; settings: human, HEL cells infected with herpes simplex virus 2 G; outline: as §1
[6] = tested on: Vesicular stomatitis virus; assay: Antiviral activity against VSV infected in HEL cells assessed as protection from virus-induced cytopathogenicity after 1 to 2 days by MTT assay; format: functional, organism-based
[7] = Cytotoxicity against VSV infected HEL cells by trypan blue exclusion method; format: cell-based; settings: human, HEL cells infected with VSV; outline: as §1
Escherichia coli = assay: Antibacterial activity against Escherichia coli after 24 hrs by broth microdilution method; format: functional; settings: Escherichia coli, 24 h; read-out: MIC
Outline: (§2)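 Clinical isolates. Each dilution received 100 μl of 0.5 McFarland fresh culture. Solvent (DMSO), growth and standard controls were included. Tubes were incubated at 37 °C for 24 h. MIC is the highest dilution showing no turbidity. Tests were run in triplicate, with at least two repetitions.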

Proteus mirabilis = assay: Antibacterial activity against Proteus mirabilis after 24 hrs by broth microdilution method; format: functional; settings: Proteus mirabilis, 24 h; read-out: MIC; outline: as §2
Klebsiella pneumoniae = assay: Antibacterial activity against Klebsiella pneumoniae after 24 hrs by broth microdilution method; format: functional; settings: Klebsiella pneumoniae, 24 h; read-out: MIC; outline: as §2

Row | SMILES | EC50 (Felid alphaherpesvirus 1) [µM] | EC50 (Feline coronavirus) [µM] | CC50 [1] [µM] | CC50 [2] [µM] | CC50 [3] [µM] | CC50 [4] [µM] | CC50 [5] [µM] | EC50 [6] [µM] | CC50 [7] [µM] | MIC (Escherichia coli) [µM] | MIC (Proteus mirabilis) [µM] | MIC (Klebsiella pneumoniae) [µM]
1 | Nc1nc2c(ncn2COC(CO)CO)c(=O)[nH]1 [GANCICLOVIR] | 2.6 | > 100 | > 100 | > 100 | > 100 | > 100 | > 100 | > 100 | > 100 |  |  | 
2 | CCCCCCCCCCCCCCCC(=O)Oc1ccc(/C=C/C(=O)CC(=O)/C=C/c2ccc(OC(=O)CCCCCCCCCCCCCCC)c(OC)c2)cc1OC |  |  |  |  |  |  |  |  |  | 0.53 (≈ 0.448 µg/mL) | 0.53 (≈ 0.448 µg/mL) | 0.53 (≈ 0.448 µg/mL)

Reference: ChEMBL document CHEMBL1154855 (Eur J Med Chem, 2010)
